Measured values reported in PMC3577957 (Insect biochemistry and molecular biology, 2012).
Marks after values point to notes of the source that are not given here.

Legend:
MsJHEH [1] = target: T1, MsJHEH (Manduca sexta, UniProt Q25489); test: Fluorescent substrate assay, MsJHEH; type: biochemical; conditions: 50 mM Tris-HCl, pH 8.0, 5 μM substrate (25 μM for CMNGC), 100 μM OTFP, 1% DMSO, 0.1 mg ml^−1 BSA, 30°C
T1 sequence (Q25489 1-462): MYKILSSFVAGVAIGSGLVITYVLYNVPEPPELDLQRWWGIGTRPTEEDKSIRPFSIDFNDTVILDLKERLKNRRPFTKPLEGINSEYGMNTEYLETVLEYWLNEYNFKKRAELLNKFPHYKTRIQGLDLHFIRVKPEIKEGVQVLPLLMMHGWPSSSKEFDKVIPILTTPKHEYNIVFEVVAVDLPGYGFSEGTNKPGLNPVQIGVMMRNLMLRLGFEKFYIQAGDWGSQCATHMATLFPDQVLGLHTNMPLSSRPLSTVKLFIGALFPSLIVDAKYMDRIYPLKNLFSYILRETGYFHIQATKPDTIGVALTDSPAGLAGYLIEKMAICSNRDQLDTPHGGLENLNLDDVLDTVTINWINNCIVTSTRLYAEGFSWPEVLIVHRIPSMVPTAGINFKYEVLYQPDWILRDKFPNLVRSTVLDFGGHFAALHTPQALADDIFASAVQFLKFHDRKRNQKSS
Outline: (§1)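 Enzyme was microsomal fraction from High Five cells infected with recombinant baculovirus (MOI 0.5, 27°C, 65 h p.i.), solubilized with 0.5% Triton X-100, and taken as the 163,000 xg supernatant. Enzyme was preincubated 5 min with OTFP before α-cyanoester/carbonate epoxide substrate was added. Fluorescence (ex 330/em 465 nm) was read every 30 s for 10 min. Aldehyde product was quantified against a 6-methoxy-2-naphthaldehyde standard curve. No-OTFP controls measured ester hydrolysis. Quadruplicate wells, ≥3 plates.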

Hv-mEH1 [2] = target: T2, Hv-mEH1 (Chloridea virescens, UniProt L7R9X8); test: Fluorescent substrate assay, Hv-mEH1; type: biochemical, Heliothis virescens; conditions: 50 mM Tris-HCl, pH 8.0, 5 μM substrate (25 μM for CMNGC), 100 μM OTFP, 1% DMSO, 0.1 mg ml^−1 BSA, 30°C
Outline: as §1

[3] = target: T3, hmEH (human microsomal EH, EPHX1) (Homo sapiens, UniProt P07099); test: Fluorescent substrate assay, hmEH; type: biochemical; conditions: 50 mM Tris-HCl, pH 8.0, 5 μM substrate, 100 μM OTFP, 1% DMSO, 0.1 mg ml^−1 BSA, 30°C
T3 sequence (P07099 1-455): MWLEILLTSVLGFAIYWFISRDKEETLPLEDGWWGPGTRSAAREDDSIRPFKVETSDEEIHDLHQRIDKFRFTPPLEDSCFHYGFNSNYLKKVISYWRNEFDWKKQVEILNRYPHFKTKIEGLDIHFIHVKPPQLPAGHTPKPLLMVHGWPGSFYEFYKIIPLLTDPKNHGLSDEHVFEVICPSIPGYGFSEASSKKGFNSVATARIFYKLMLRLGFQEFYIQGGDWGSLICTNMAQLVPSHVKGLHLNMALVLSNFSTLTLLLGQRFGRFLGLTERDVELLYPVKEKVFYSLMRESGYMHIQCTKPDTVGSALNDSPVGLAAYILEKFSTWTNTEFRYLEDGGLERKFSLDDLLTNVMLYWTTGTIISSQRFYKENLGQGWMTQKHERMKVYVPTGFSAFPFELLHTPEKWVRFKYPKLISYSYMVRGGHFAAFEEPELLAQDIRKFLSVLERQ

MsJHEH [4] = target: T1, MsJHEH; test: Partition assay with radiolabeled general epoxide substrates, MsJHEH; type: biochemical; conditions: 100 mM sodium phosphate, pH 8.0, 50 μM substrate, 1% ethanol, 0.1 mg ml^−1 BSA, 30°C; corrected for background hydrolysis
Outline: (§2)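 Microsomal enzyme came from baculovirus-infected High Five cells (MOI 0.5, 65 h p.i., Triton X-100 extract, 163,000 xg supernatant). Partition assay used tritium-labeled cis-stilbene oxide, trans-stilbene oxide or t-DPPO. Enzyme amount was set so at most 15% of substrate was hydrolyzed. Assays were run in triplicate and repeated at least three times. Results are mean ± standard deviation.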

Hv-mEH1 [5] = target: T2, Hv-mEH1; test: Partition assay with radiolabeled general epoxide substrates, Hv-mEH1; type: biochemical, Heliothis virescens; conditions: 100 mM sodium phosphate, pH 8.0, 50 μM substrate, 1% ethanol, 0.1 mg ml^−1 BSA, 30°C; corrected for background hydrolysis
Outline: as §2

[6] = target: T3, hmEH (human microsomal EH, EPHX1); conditions: 25 μM CMNGC; ref Morisseau et al., 2011; cited from earlier work
Hv-mEH1 [7] = target: T2, Hv-mEH1; test: JH III partition assay and kinetic constant determination, Hv-mEH1; type: biochemical, Heliothis virescens
Outline: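 Recombinant enzyme expressed in baculovirus-infected High Five cells (MOI 0.5, 27°C, harvested 65 h p.i.). Used the Triton X-100-solubilized microsomal supernatant. Tritiated JH III partition assay at eight concentrations (96 to 11,190 nM), with 1% ethanol and 0.1 mg ml−1 BSA. Ran 5 to 30 min with ≤15% hydrolysis, non-enzymatic background subtracted. KM/Vmax fitted by enzyme kinetics, triplicate, repeated three times.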

Bommo-JHEH = conditions: ref Zhang et al., 2005; cited from earlier work
MsJHEH [8] = target: T1, MsJHEH; conditions: cited from earlier work

Row | Structure (SMILES) | Specific Activity MsJHEH with fluorescent substrates (MsJHEH [1]) [nmol/min/mg] | Specific Activity Hv-mEH1 with fluorescent substrates (Hv-mEH1 [2]) | Specific Activity hmEH with fluorescent substrates [3] [nmol/min/mg] | Specific Activity MsJHEH (MsJHEH [4]) [nmol/min/mg] | Specific Activity Hv-mEH1 (Hv-mEH1 [5]) [nmol/min/mg] | other results
1 | COc1ccc2cc(C(C#N)OC(=O)OC[C@@H]3O[C@H]3c3ccccc3)ccc2c1 (relative stereo) [MNPC, cyano(6-methoxy-naphthalen-2-yl)methyl trans-[(3-phenyloxiran-2-yl)methyl] carbonate] | 29 ± 18 | 816 ± 140 nmol/min/mg | < 1.0 |  |  | 
2 | COc1ccc2cc(C(C#N)OC(=O)OCC3OC3(C)C)ccc2c1 (stereo not drawn) [MNiPC, cyano-(6-methoxy-naphthalen-2-yl)-methyl 3,3-dimethyl-oxiranylmethyl carbonate] | 1.3 ± 0.5 | 3.7 ± 1.1 nmol/min/mg | < 1.0 |  |  | 
3 | c1ccc([C@@H]2O[C@H]2c2ccccc2)cc1 (relative stereo) [t-SO, trans-stilbene oxide] |  |  |  | 2.1 ± 0.3 | 0.3 ± 0.01 | 
4 | c1ccc([C@H]2O[C@H]2c2ccccc2)cc1 [c-SO, cis-stilbene oxide] |  |  |  | 3.7 ± 0.5 | 45.8 ± 7.0 | 
5 | COc1ccc2cc(C(C#N)OC(=O)OCC3CO3)ccc2c1 (stereo not drawn) [CMNGC, cyano(6-methoxy-naphthalen-2-yl)methyl oxiran-2-ylmethyl carbonate] | 3.3 ± 0.2 | 0.03 ± 0.001 nmol/min/mg |  |  |  | Specific Activity hmEH with CMNGC [6]: 25 ± 2 ^b nmol min^−1 mg^−1
6 | CC[C@@H]1O[C@H]1COC(=O)OC(C#N)c1ccc2cc(OC)ccc2c1 (relative stereo) [MNPEC, cyano-(6-methoxy-naphthalen-2-yl)-methyl trans-((3-ethyl-oxiran-2-yl)methyl) carbonate] | 0.8 ± 0.1 | 122 ± 11 nmol/min/mg | < 1.0 |  |  | 
7 | COC(=O)/C=C(\C)CC/C=C(\C)CC[C@H]1OC1(C)C [JH III, juvenile hormone (JH) III] |  |  |  |  |  | specificity constant (kcat/KM ratio) of Hv-mEH1 for JH III (Hv-mEH1 [7]): 630 M⁻¹ s⁻¹; Vmax of Hv-mEH1 for JH III (Hv-mEH1 [7]; 100 mM sodium phosphate, pH 8.0, 30°C, JH III diol formed): 1.7 ± 0.1 nmol/min/mg; kcat of Hv-mEH1 for JH III (Hv-mEH1 [7]; calculated using estimated molecular mass of 53.1 kDa): 0.002 s⁻¹; specificity constant of Bommo-JHEH for JH III (Bommo-JHEH): 77000 M⁻¹ s⁻¹; Vmax of MsJHEH for JH III (MsJHEH [8]; ref Severson et al., 2002): 59 nmol/min/mg; specificity constant of MsJHEH for JH III (MsJHEH [8]; ref Touhara and Prestwich, 1993): 290000 M⁻¹ s⁻¹
8 | COc1ccc2cc(C(C#N)OC(=O)C[C@@H]3O[C@H]3c3ccccc3)ccc2c1 (relative stereo) [MNPE, cyano(2-methoxynaphthalen-6-yl)methyl trans-(2-(3-phenyloxiran-2-yl))acetate] | 8.9 ± 0.4 | 138 ± 9 nmol/min/mg | < 1.0 |  |  | 
9 | CCC[C@@H]1O[C@H]1CC(=O)OC(C#N)c1ccc2cc(OC)ccc2c1 (relative stereo) [MNHE, cyano(2-methoxynaphthalen-6-yl)methyl trans-2-(3-propyloxiran-2-yl)acetate] | 38 ± 3 | 1,180 ± 8 nmol min^−1 mg^−1 | < 1.0 |  |  | 
10 | c1ccc(CC2OC2c2ccccc2)cc1 (stereo not drawn) [t-DPPO, trans-diphenylpropene oxide] |  |  |  | 18.3 ± 4.0 | 0.1 ± 0.04 | 
